Results as given in paper PMC6911349 (Drug Design, Development and Therapy, 2019).
In brackets after ≈: the same amount, converted by molar mass. Where two headings read alike, the source gives them in different places.

Assays:
[1] = target: acetylcholinesterase (AChE) (Electrophorus electricus, UniProt O42275); test: biochemical; set-up: species or system electric eel
Pheretima posthuma = test: Anthelmintic study
In short: (§1)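 P. posthuma (7–9 cm) collected from muddy soil; A. galli taken from domestic chicken intestine. Test compound suspended in distilled water with Tween 80 at 10, 20 and 40 mg. 25 mL per Petri dish, six worms per dish. […] Paralysis and death times recorded.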

MCF-7 = test: MTT assay; type: cell-based; conditions: Homo sapiens, MCF7, 48 h
In short: (§2)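 Cells grown in DMEM with 10% FBS, streptomycin 100 µg/mL and penicillin 100 IU/mL, at 37 °C, 5% CO2. Seeded at 6×10^4 cells/mL (80% confluence) and incubated overnight. Medium replaced with fresh medium holding test compound at 31.25–1000 ppm for 48 h.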

ABTS anti-radicals study = test: ABTS anti-radicals study
In short: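 ABTS (7 mM) combined with […] and held in the dark at 25 °C for 12–16 h to form radicals. Diluted in 0.01 M phosphate buffer, pH 7.4, to A734 of 0.70. 300 µL test compound solution added to 3.0 mL radical solution; decrease in absorbance recorded. Ascorbic acid as reference.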

Ascaridia galli = test: Anthelmintic study
In short: as §1

NIH/3T3 = test: MTT assay; type: cell-based; conditions: Mus musculus, NIH3T3, 48 h
In short: as §2

[2] = target: butyrylcholinesterase (BChE) (Equus caballus, UniProt P81908); test: Butyrylcholinesterase inhibitory assay; type: biochemical, equine
MDA-MB-231 = test: MTT assay; type: cell-based; conditions: Homo sapiens, MDA-MB-231, 48 h
In short: as §2

[3] = MTT assay, normal cell line; type: cell-based; conditions: human, WI-38 normal cell line
In short: as §2

WI-38 = test: MTT assay, normal cell line; type: cell-based; conditions: Homo sapiens, WI-38, WI-38 normal cell line
In short: as §2

HCT-116 = test: MTT assay; type: cell-based; conditions: Homo sapiens, HCT-116, 48 h
In short: as §2

H2O2 anti-radicals study = test: H2O2 anti-radicals study
In short: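 2 mM H2O2 in 50 mM phosphate buffer, pH 7.4, mixed with 0.1 mL test compound at various concentrations. Absorbance at 230 nm read against blank after 10 min; H2O2 scavenging calculated from absorbance.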

[4] = DPPH radical scavenging assay
In short: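 Test compound dilutions of 62.50–1000 µg/mL; 0.1 mL of each added to 3.0 mL DPPH in methanol. Incubated 30 min, then absorbance read at 517 nm. % scavenging = [(A0–A1)/A0]×100, where A0 is control and A1 is test absorbance. Ascorbic acid as reference.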

α-glucosidase = α-glucosidase (Saccharomyces cerevisiae, UniProt P53341); test: α-Glucosidase inhibition chromogenic assay; type: biochemical
[5] = 40 mg/mL, listed as test compound
[6] = 1000 µg/mL, listed as test compound

α-glucosidase, sequence (P53341 whole entry): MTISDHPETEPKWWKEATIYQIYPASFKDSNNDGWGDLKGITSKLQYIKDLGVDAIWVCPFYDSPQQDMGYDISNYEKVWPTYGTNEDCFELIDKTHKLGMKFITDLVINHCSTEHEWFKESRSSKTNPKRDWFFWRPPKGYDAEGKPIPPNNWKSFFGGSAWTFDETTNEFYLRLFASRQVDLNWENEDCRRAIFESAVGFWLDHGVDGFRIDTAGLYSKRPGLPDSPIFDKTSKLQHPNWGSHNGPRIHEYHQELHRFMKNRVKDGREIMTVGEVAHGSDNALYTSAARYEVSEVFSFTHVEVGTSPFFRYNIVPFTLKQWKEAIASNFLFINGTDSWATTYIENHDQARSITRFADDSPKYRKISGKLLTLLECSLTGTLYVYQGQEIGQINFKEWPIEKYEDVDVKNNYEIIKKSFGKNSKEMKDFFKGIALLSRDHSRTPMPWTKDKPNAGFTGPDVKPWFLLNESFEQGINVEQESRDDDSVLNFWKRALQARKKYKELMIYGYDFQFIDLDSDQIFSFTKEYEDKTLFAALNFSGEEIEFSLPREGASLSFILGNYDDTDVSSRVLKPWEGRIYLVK
acetylcholinesterase (AChE), sequence (O42275 24-633): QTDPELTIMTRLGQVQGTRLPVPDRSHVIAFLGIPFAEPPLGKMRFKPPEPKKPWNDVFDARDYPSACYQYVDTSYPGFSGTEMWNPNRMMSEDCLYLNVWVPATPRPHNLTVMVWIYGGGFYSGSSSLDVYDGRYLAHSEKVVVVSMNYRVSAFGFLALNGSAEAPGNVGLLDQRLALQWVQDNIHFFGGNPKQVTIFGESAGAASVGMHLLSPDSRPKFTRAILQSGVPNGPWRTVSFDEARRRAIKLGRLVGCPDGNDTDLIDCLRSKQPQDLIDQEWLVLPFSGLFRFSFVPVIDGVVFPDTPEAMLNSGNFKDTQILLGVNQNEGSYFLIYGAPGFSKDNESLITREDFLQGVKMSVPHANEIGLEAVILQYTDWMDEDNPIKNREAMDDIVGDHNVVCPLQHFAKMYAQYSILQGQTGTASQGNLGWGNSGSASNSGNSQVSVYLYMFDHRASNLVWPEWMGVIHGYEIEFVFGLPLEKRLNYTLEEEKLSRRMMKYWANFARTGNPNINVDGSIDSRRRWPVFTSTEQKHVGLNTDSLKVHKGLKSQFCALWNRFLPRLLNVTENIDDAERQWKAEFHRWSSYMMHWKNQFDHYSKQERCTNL
butyrylcholinesterase (BChE), sequence (P81908 whole entry): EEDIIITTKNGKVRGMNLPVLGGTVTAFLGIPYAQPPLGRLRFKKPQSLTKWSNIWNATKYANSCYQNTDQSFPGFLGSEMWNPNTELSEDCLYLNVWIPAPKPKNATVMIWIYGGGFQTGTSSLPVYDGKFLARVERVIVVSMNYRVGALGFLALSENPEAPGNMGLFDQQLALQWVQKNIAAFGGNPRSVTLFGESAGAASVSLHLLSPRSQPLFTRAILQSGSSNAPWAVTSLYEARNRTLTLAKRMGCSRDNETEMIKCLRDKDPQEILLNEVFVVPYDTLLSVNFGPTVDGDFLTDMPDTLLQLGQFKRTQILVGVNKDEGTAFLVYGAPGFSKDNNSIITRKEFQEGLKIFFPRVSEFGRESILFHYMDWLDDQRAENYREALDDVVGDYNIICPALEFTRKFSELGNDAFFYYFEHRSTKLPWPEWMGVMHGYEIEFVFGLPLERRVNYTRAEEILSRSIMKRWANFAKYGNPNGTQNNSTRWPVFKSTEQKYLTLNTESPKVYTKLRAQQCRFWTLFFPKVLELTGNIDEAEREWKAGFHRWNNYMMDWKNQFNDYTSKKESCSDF

In the case of CCC(C=O)C1CC(=O)N(c2ccccc2)C1=O (centres unmarked) [2-(2,5-dioxo-1-phenylpyrrolidin-3-yl)butanal], the IC50 [1] is reported as 422 µM, the “Acetylcholinesterase (AChE) Percent Inhibition (Mean±SEM)” value ([1]; 1000 µg/mL) is reported as 71.3±1.9% and the inhibition at 62.5 µg/mL ([1]; read-out: Acetylcholinesterase (AChE) Percent Inhibition (Mean±SEM), 62.5 μg/mL) is reported as 39.6%. It also gave an inhibition at 125 µg/mL ([1]; read-out: Acetylcholinesterase (AChE) Percent Inhibition (Mean±SEM), 125 μg/mL) of 55.9%, an inhibition at 250 µg/mL ([1]; read-out: Acetylcholinesterase (AChE) Percent Inhibition (Mean±SEM), 250 μg/mL) of 61.2% and an inhibition at 500 µg/mL ([1]; read-out: Acetylcholinesterase (AChE) Percent Inhibition (Mean±SEM), 500 μg/mL) of 65.4%. For the same molecule, the inhibition at 1000 µg/mL ([1]; read-out: Acetylcholinesterase (AChE) Percent Inhibition (Mean±SEM), 1000 μg/mL) was 71.3 ± 1.92%, the “Pheretima posthuma Death Time” value (Pheretima posthuma; 10 mg/mL) was 23.67 ± 1.52 min and the “Pheretima posthuma Paralysis Time” value (Pheretima posthuma; 10 mg/mL) was 06.67 ± 1.08 min. For the same molecule, the “Pheretima posthuma Death Time” value (Pheretima posthuma; 20 mg/mL) was 19.23 ± 2.56 min, the “Pheretima posthuma Paralysis Time” value (Pheretima posthuma; 20 mg/mL) was 05.68 ± 0.34 min and the “Pheretima posthuma Death Time” value (Pheretima posthuma; 40 mg/mL) was 14.71 ± 1.73 min. The “Pheretima posthuma Paralysis Time” value (Pheretima posthuma; 40 mg/mL) was 02.48 ± 1.62 min, the “Pheretima posthuma Death Time” value (Pheretima posthuma; [5]) was 14.71 min and the “Pheretima posthuma Paralysis Time” value (Pheretima posthuma; [5]) was 2.48 min. The IC50 (MCF-7) was 277 µg/mL (≈ 1130 µM), the “ABTS IC50 value” (ABTS anti-radicals study) was 84.36 µg/mL and the “ABTS % Inhibition (Mean±SEM)” value (ABTS anti-radicals study; 62.5 µg/mL) was 48.08±2.19%. For the same molecule, the “ABTS % Inhibition (Mean±SEM)” value (ABTS anti-radicals study; 125 µg/mL) was 57.22±1.63%, the “ABTS % Inhibition (Mean±SEM)” value (ABTS anti-radicals study; 250 µg/mL) was 61.28±0.84% and the “ABTS % Inhibition (Mean±SEM)” value (ABTS anti-radicals study; 500 µg/mL) was 68.35±1.96%. For the same molecule, the “ABTS % Inhibition (Mean±SEM)” value (ABTS anti-radicals study; 1000 µg/mL) was 75.84±1.58%, the “ABTS % Inhibition (Mean±SEM)” value (ABTS anti-radicals study; [6]) was 72.85±1.17% and the “ABTS IC50 value” (ABTS anti-radicals study; listed as test compound) was 139.74 µg/mL. The “Ascaridia galli Death Time” value (Ascaridia galli; 10 mg/mL) was 18.42 ± 1.70 min, the “Ascaridia galli Paralysis Time” value (Ascaridia galli; 10 mg/mL) was 06.54 ± 1.67 min and the “Ascaridia galli Death Time” value (Ascaridia galli; 20 mg/mL) was 11.36 ± 1.94 min. The “Ascaridia galli Paralysis Time” value (Ascaridia galli; 20 mg/mL) was 04.82 ± 1.38 min, the “Ascaridia galli Death Time” value (Ascaridia galli; 40 mg/mL) was 09.39 ± 1.48 min and the “Ascaridia galli Paralysis Time” value (Ascaridia galli; 40 mg/mL) was 02.19 ± 0.96 min. The IC50 (NIH/3T3) was 181 µg/mL (≈ 738 µM), the IC50 [2] was 539 µM and the “Butyrylcholinesterase (BChE) Percent Inhibition (Mean±SEM)” value ([2]; 1000 µg/mL) was 73.4±1.9%. It also gave an inhibition at 62.5 µg/mL ([2]; read-out: Butyrylcholinesterase (BChE) Percent Inhibition (Mean±SEM), 62.5 μg/mL) of 36.9%, an inhibition at 125 µg/mL ([2]; read-out: Butyrylcholinesterase (BChE) Percent Inhibition (Mean±SEM), 125 μg/mL) of 49.3% and an inhibition at 250 µg/mL ([2]; read-out: Butyrylcholinesterase (BChE) Percent Inhibition (Mean±SEM), 250 μg/mL) of 52.7%. For the same molecule, the inhibition at 500 µg/mL ([2]; read-out: Butyrylcholinesterase (BChE) Percent Inhibition (Mean±SEM), 500 μg/mL) was 64.3%, the inhibition at 1000 µg/mL ([2]; read-out: Butyrylcholinesterase (BChE) Percent Inhibition (Mean±SEM), 1000 μg/mL) was 73.4 ± 1.92% and the IC50 (MDA-MB-231) was 231 µg/mL (≈ 942 µM). For the same molecule, the cytotoxicity at 48 h, 1000 ppm [3] was 16%, the IC50 (WI-38) was over 3000 µg/mL and the IC50 (HCT-116) was 78 µg/mL (≈ 318 µM). For the same molecule, the “H2O2 IC50 value” (H2O2 anti-radicals study) was 752.21 µg/mL, the “H2O2 % Inhibition (Mean±SEM)” value (H2O2 anti-radicals study; 62.5 µg/mL) was 26.08±2.66% and the “H2O2 % Inhibition (Mean±SEM)” value (H2O2 anti-radicals study; 125 µg/mL) was 31.58±1.40%. For the same molecule, the “H2O2 % Inhibition (Mean±SEM)” value (H2O2 anti-radicals study; 250 µg/mL) was 39.92±2.08%, the “H2O2 % Inhibition (Mean±SEM)” value (H2O2 anti-radicals study; 500 µg/mL) was 46.08±1.36% and the “H2O2 % Inhibition (Mean±SEM)” value (H2O2 anti-radicals study; 1000 µg/mL) was 54.82±1.82%. For the same molecule, the “DPPH IC50 value” [4] was 139.74 µg/mL, the “DPPH % Inhibition (Mean±SEM)” value ([4]; 62.5 µg/mL) was 33.32±2.04% and the “DPPH % Inhibition (Mean±SEM)” value ([4]; 125 µg/mL) was 49.01±1.28%. For the same molecule, the “DPPH % Inhibition (Mean±SEM)” value ([4]; 250 µg/mL) was 61.41±2.36%, the “DPPH % Inhibition (Mean±SEM)” value ([4]; 500 µg/mL) was 71.36±1.92% and the “DPPH % Inhibition (Mean±SEM)” value ([4]; 1000 µg/mL) was 72.85±1.17%. The “DPPH % Inhibition (Mean±SEM)” value [4, 6] was 75.84±1.58% and the “DPPH IC50 value” ([4]; listed as test compound) was 84.36 µg/mL.
With C[C@H]1O[C@H](O[C@H]2[C@H](O)[C@@H](O)[C@@H](O[C@H]3[C@H](O)[C@@H](O)C(O)O[C@@H]3CO)O[C@@H]2CO)[C@H](O)[C@@H](O)[C@@H]1N[C@H]1C=C(CO)[C@@H](O)[C@H](O)[C@H]1O (some centres unmarked) [Acarbose, acarbose] the “Percent α-glucosidase inhibition” value (α-glucosidase; 31.25 µg/mL) was 59.7±1.7%, the “Percent α-glucosidase inhibition” value (α-glucosidase; 62.5 µg/mL) was 67.3±2.8% and the “Percent α-glucosidase inhibition” value (α-glucosidase; 125 µg/mL) was 71.7±1.7%. The “Percent α-glucosidase inhibition” value (α-glucosidase; 250 µg/mL) was 74.4± 2.3%, the “Percent α-glucosidase inhibition” value (α-glucosidase; 500 µg/mL) was 81.7±2.6% and the “Percent α-glucosidase inhibition” value (α-glucosidase; 1000 µg/mL) was 86.7±2.6%.
